DAGLB inh: diacylglycerol lipase beta (human) inhibition; HEK293T DAGLB membrane lysate, EnzChek fluorogenic substrate; Q8NCG7; AID 504411; 340,000 tested, 0.059% active; inhibition, % at 5.17 µM; in the data active = inhibition above about 34%
MPTP block: blocks calcium-induced mitochondrial swelling; isolated mouse mitochondria, Ca2+ swelling absorbance, 30 min; inhibition, % at 10 µM; 360,000 tested, 1.4% active; AID 602449;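 active = inhibition of 50% or more, scaled per plate between neutral and stimulator controls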
GPR7 antagonist: human neuropeptides B/W receptor 1 antagonism; P48145; GPR7-expressing cells, fluorescence antagonist assay; inhibition, % at 4.4 µM; 290,000 tested, 1.1% active; AID 1861; in the data active = inhibition above about 16%, passing the limit was not always enough;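 note: cells stimulated with the agonist NPW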
Target sequence (P48145 whole entry, looked up): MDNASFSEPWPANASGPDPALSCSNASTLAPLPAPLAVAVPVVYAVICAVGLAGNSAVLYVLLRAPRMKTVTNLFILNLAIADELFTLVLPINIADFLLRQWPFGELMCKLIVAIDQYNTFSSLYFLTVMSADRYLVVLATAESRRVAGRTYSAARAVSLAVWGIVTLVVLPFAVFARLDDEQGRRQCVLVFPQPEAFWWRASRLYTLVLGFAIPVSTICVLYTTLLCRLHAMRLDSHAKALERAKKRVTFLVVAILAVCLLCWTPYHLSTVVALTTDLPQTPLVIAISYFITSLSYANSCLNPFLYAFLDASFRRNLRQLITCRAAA
TAAR1 ag: human TAAR1 agonism; activation, % at 3 µM; AID 624467; CHO RD-HGA16 TAAR1, Fluo-8 calcium fluorescence; vehicle wells 0%, saturating PEA agonist 100%; 360,000 tested, 0.99% active; Q96RJ0;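 active = activation above the mean activation of all test compounds in the run plus 3 SD, cut at about 38% in these data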
Target sequence (Q96RJ0 whole entry, looked up): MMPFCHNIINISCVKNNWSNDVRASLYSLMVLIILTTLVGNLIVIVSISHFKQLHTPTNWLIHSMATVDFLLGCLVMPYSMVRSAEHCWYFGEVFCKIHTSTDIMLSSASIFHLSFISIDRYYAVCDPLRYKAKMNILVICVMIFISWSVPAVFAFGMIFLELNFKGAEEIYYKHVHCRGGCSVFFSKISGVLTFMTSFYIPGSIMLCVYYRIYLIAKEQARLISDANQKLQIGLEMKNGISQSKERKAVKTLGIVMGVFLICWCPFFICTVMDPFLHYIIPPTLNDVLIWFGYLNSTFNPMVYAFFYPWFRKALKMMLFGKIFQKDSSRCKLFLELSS
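Benchmarks: low control DMSO, high control PEA (EC100); System: CHO RD-HGA16 cells carrying human TAAR1 plus Gα16; Detection: Fluo-8 fluorescence, 5 s baseline then 140 s kinetic read; Schedule: 17-24 h plating, Fluo-8 75 min 37 °C, 30 min RT; Read-out basis: % activation from peak over basal fluorescence ratio, DMSO-to-PEA scaled.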
TAAR1 antag: antagonists of human TAAR1. Q96RJ0. 360,000 tested, 1.5% active. inhibition, % at 3 µM. CHO RD-HGA16 TAAR1, Fluo-8 calcium fluorescence, antagonist;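 active = inhibition above a per-plate cutoff, the mean inhibition of test compounds on that plate plus 3 SD, cut at about 49% in these data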
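Assay system: RD-HGA16 CHO cells with stable hTAAR1 and Gα16 / Reagent: EC80 β-phenethylamine stimulus / Doses: 3 µM, single point / Timing: dye loading 75 min at 37 °C, then 30 min room temperature / Measured by: Fluo-8 intracellular calcium dye fluorescence, real-time kinetic reads / Controls: vehicle wells and EC80 agonist wells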
Each line names hits and unclear results; the compound was inactive in the other large screens. Rows were chosen to be rich in hits. Some 4% of all compounds tested hit in one or more screens of this group.

COc1ccc(CNCC(O)(c2ccc(Cl)cc2)c2ccc(Cl)cc2)cc1OC	none
CC(C)OC(=O)c1c2c(n3ccccc13)C(=O)c1ccccc1C2=O	TAAR1 ag 40
Cc1c(C)n(CCc2ccccc2)c2ncnc(NCCO)c12	none
Cc1cccc(/C=N/NC(=O)c2cc(Br)ccc2OCc2ccccc2)n1	none
COc1ccc(C(=O)c2cc([N+](=O)[O-])ccc2N2CCN(C)CC2)cc1	GPR7 antagonist 34.4
Cn1cccc1/C=C1\SC(=Nc2ccc(O)cc2)NC1=O	GPR7 antagonist 21
CSc1ccc(C(O)c2ncc(-c3ccc(F)cc3)[nH]2)cc1 (centres undefined)	none (no result: DAGLB inh, GPR7 antagonist)
CC(=O)Nc1cncc(-c2cnn(CC(C)C)c2)n1	none (no result: DAGLB inh, GPR7 antagonist)
CCOC(=O)c1sc(NC(=O)Cc2ccc(F)cc2)nc1C	none
O=c1cc(CSc2nnc(-c3cccs3)n2Cc2ccccc2)nc2sc3ccccc3n12	GPR7 antagonist 29.7
Cc1ccc2[nH]c(C(=O)N/N=C/c3ccccc3O)c(C)c2c1	none
COCCNC(=O)C1(C)Cc2c(-c3ccc(N(C)C)cc3)ccnc2O1 (centres undefined)	none (no result: DAGLB inh, GPR7 antagonist)
O=C(/C=C/c1cccs1)N1CCC2(CC1)Oc1ccc(Cl)cc1C(=O)C21CC(c2cccnc2)=NO1 (centres undefined)	TAAR1 antag 53 (no result: GPR7 antagonist)
CCN(C[C@H]1N[C@@](CC)(C(=O)OC)[C@H]2C(=O)N(C)C(=O)[C@@H]12)S(=O)(=O)c1ccccc1	none (no result: GPR7 antagonist)
O=C(CNC(=O)c1ccccc1F)NCCN1C(=O)S/C(=C\c2ccccc2Cl)C1=O	none
O=C(NCCc1ccccn1)C(F)(F)C(F)(F)C(F)(F)C(F)(F)C(F)(F)C(F)(F)C(F)(F)C(F)F	TAAR1 ag 41.3
COc1ccc(NC(=O)NN2CCOCC2)cc1OC	TAAR1 antag 63.2
Cc1cc(C)c(NC(=O)CN(C)CC(=O)Nc2cccc(S(=O)(=O)N(C)c3ccccc3)c2)c(C)c1	TAAR1 ag 43.7, TAAR1 antag 88.7 (no result: GPR7 antagonist)
O=C(COc1ccccc1)Nc1cccc(-c2nc3ccccc3[nH]2)c1	TAAR1 antag 49
COC12CC(=O)C(C(C)=O)=C(O)C1(C)c1c(O)c(C)c(O)c(C(C)=O)c1O2 (centres undefined)	none (no result: DAGLB inh, GPR7 antagonist)
CC(=O)c1cccc(NC(=O)CSC(=O)c2ccccc2)c1	TAAR1 ag 38
O=C(Nc1nnc(CC2=CCCCC2)s1)Nc1ccccc1F	none (no result: DAGLB inh, MPTP block, TAAR1 ag, TAAR1 antag)
Cn1c(C(=O)N2CCC(C(=O)N3CCOCC3)CC2)cc2sccc21	GPR7 antagonist 19.8
CC1=Nc2ccccc2/C1=C\c1sc(Nc2ccc(C)cc2)nc1O	GPR7 antagonist 18.9
O=C(Nc1ccc(N2CCN(C(=O)c3ccccc3F)CC2)cc1)c1cncc(Br)c1	TAAR1 antag 51.9
CCC(CC)c1nnc(NC(=O)c2c(C)nn(Cc3ccccc3Cl)c2C)s1	TAAR1 ag 41.5
COc1ccc2sc(-c3ccc(SC)cc3)c(-c3ccc(O)cc3)c2c1	TAAR1 antag 58.1 (no result: GPR7 antagonist)
COc1cccc(Cn2cccc(NC(=O)Nc3ccc(C#N)cc3)c2=O)c1	TAAR1 antag 53
CC(=O)Nc1ccc(S(=O)(=O)N2CCN(C(=O)CCC3CCCC3)CC2)cc1	GPR7 antagonist 20.4
C=CCC[C@@H](Cc1ccc(F)cc1)C(=O)OC[C@H](Cc1c[nH]c2ccccc12)NC(=O)[C@@H](CC=C)CC(=O)N[C@H](CO)Cc1ccccc1	TAAR1 antag 55.0 (no result: GPR7 antagonist)
CCOC(=O)c1ccccc1OCc1cc(/C=N/NC(=O)c2cccnc2)ccc1OC	TAAR1 antag 81
COc1cccc(C(O)c2ncc(-c3ccccc3Cl)[nH]2)c1 (centres undefined)	none (no result: DAGLB inh, GPR7 antagonist)
CN1c2ccccc2C(C)(C)C12C=Nc1c(ccc3ccccc13)O2 (centres undefined)	TAAR1 ag 40
CCC(CC)COC(=O)C1=C(C)NC(=O)NC1c1ccc(N(C)C)cc1 (centres undefined)	none
CC(=O)c1c(C)[nH]c(C(=O)Nc2cccc(S(=O)(=O)N3CCOCC3)c2)c1C	none
Cc1cc(C)c(NC(=O)c2ccc3c(c2)C(=O)N(Cc2cccnc2)C3=O)c(C)c1	none
CCc1nc2ccc(C(=O)Nc3ccc(C(N)=O)cc3)cn2c1N(C)CCC(C)C	TAAR1 ag 43 (no result: DAGLB inh, GPR7 antagonist)
Cc1cc(NC(=O)CSc2nnc(COc3ccccc3)n2Cc2ccco2)no1	none
CN[C@@H]1CC[C@H](c2ccc(Cl)c(Cl)c2)c2ccccc21	TAAR1 ag 45 (no result: MPTP block)
CN(C)c1nc(OCCOC(=O)c2ccccc2)nc(N(C)C)n1	TAAR1 ag 38.6
COc1ccc(C(=O)CC(=O)c2ccc(C(C)(C)C)cc2)cc1	none (no result: GPR7 antagonist)
Cc1cccc(N(CC(=O)NCCSc2nc3ccccc3s2)S(=O)(=O)c2ccccc2)c1	none (no result: DAGLB inh, MPTP block, TAAR1 ag, TAAR1 antag)
[O-][N+](=Cc1ccccc1)CC1(O)CCCCC1	none (no result: GPR7 antagonist)
CC1(C(=O)Nc2ccc3c(c2)OCCO3)CCN1C(=O)Cc1ccc(-c2ccccc2)cc1 (centres undefined)	none (no result: DAGLB inh, GPR7 antagonist)
O=C(CCC(=O)N1CCOc2ccccc21)NCCCN1CCN(Cc2ccccc2)CC1	GPR7 antagonist 21
CC(C)C(=O)Nc1ccc(N2CCOCC2)c(S(=O)(=O)Nc2ccccc2Cl)c1	TAAR1 antag 53 (no result: GPR7 antagonist)
CCCCc1c(-c2ccccc2OC)ncn1Cc1ccc(Br)cc1	none (no result: DAGLB inh, MPTP block, GPR7 antagonist)
Cc1c(C(=O)NN)[nH]c2ccc([N+](=O)[O-])cc12	none (no result: DAGLB inh)
O=C(Nc1ccc(S(=O)(=O)N2CCCC2)cc1)Nc1ccc(F)cc1F	none
CN(C)S(=O)(=O)c1cc(NC(=O)c2cc(=O)c3ccccc3o2)ccc1Cl	TAAR1 ag 43.8
COC(=O)C1=C(C)N(Cc2cccc(C(F)(F)F)c2)C(=NCc2ccccc2C(F)(F)F)NC1c1cccc(C(F)(F)F)c1 (centres undefined)	none (no result: DAGLB inh, MPTP block, GPR7 antagonist)
COc1ccccc1C(=O)NCC(=O)N/N=C/c1cc(Br)ccc1OCc1ccccc1	TAAR1 antag 49.2
O=C(N/N=C/C(Br)=C\c1ccccc1)c1ccc2nc[nH]c2c1	TAAR1 antag 54
CC(C)CNS(=O)(=O)c1ccc(CCC(=O)Nc2cc(Cl)ccc2Oc2ccccc2)cc1	TAAR1 antag 63.3
O=C(O)c1cc([N+](=O)[O-])ccc1Oc1ccccc1	none (no result: GPR7 antagonist)
Cc1ccccc1C1c2[nH]c3ccccc3c2C[C@H]2C(=O)N(c3ccccc3C(=O)NCCN3CCOCC3)C(=O)N12 (some centres undefined)	TAAR1 antag 49.9
Cc1ccc([N+](=O)[O-])cc1S(=O)(=O)Nc1cccc(S(=O)(=O)Nc2ccccc2C(=O)O)c1	none (no result: GPR7 antagonist)
Cc1nc2ccccn2c1-c1csc(Nc2cccc(O)c2)n1	TAAR1 antag 55.2
